{"data": "Published values gathered from unrelated publications", "EP300": "Histone acetyltransferase p300 (EP300, Homo sapiens, UniProt Q09472)"}
{"Structure (SMILES)": "CN(C)C1CCN(CC#Cc2nn(C3CCCC3)c3nc(NCc4ccccc4)ncc23)C1 (centres unmarked)", "target": "Tyrosine-protein kinase ITK/TSK (ITK, Homo sapiens, UniProt Q08881)", "assay": "enzyme activity, inhibitor, FRET", "conditions": "1 µM", "quantity": "inhibition", "value": "5%"}
{"Structure (SMILES)": "Oc1cccc(Nc2nc(-c3ccc(F)cc3F)cs2)c1", "target": "Androgen receptor (AR, Homo sapiens, UniProt P10275)", "assay": "cell-free assay", "conditions": "10 µM", "quantity": "inhibition", "value": "26.5%"}
{"Structure (SMILES)": "COc1cc(-c2cc(-c3ccc(N4CCNCC4)cc3)cnc2N)cc(OC)c1OC", "target": "Tyrosine-protein kinase ABL1 (ABL1, Homo sapiens, UniProt P00519, H396P)", "assay": "enzyme activity, inhibitor", "conditions": "1 µM", "quantity": "inhibition", "value": "96%"}
{"Structure (SMILES)": "Nc1ncnc2occ(-c3ccc(NC(=O)Nc4cc(C(F)(F)F)ccc4F)cc3)c12", "target": "Tyrosine-protein kinase ABL1, non-phosphorylated (ABL1, Homo sapiens, UniProt P00519, F317I)", "assay": "cell-free assay, inhibitor", "conditions": "20 µM", "quantity": "remaining signal", "value": "0.45%"}
{"Structure (SMILES)": "Nc1ncnc2c1ncn2[C@@H]1O[C@H](CSCC[C@H](N)C(=O)O)[C@@H](O)[C@H]1O", "target": "Protein arginine N-methyltransferase 6 (PRMT6, Homo sapiens, UniProt Q96LA8)", "assay": "thermal stability, DSF", "conditions": "100 µM", "quantity": "ΔTm", "value": "8.4 °C"}
{"Structure (SMILES)": "CCN(CC)CCNC(=O)c1c(C)[nH]c(/C=C2\\C(=O)Nc3ccc(F)cc32)c1C", "target": "Protein kinase C beta type (PRKCB, Homo sapiens, UniProt P05771)", "assay": "enzyme activity, inhibitor", "conditions": "10 µM", "quantity": "inhibition", "value": "0%"}
{"Structure (SMILES)": "Cc1cnc(Nc2ccc(OCCN3CCCC3)cc2)nc1Nc1cccc(S(=O)(=O)NC(C)(C)C)c1", "target": "EP300", "assay": "thermal stability, DSF", "conditions": "10 µM", "quantity": "ΔTm", "value": "2.76 °C"}
{"Structure (SMILES)": "Cc1cc(NC(=O)c2cccc3cc(-c4cccc5[nH]nc(N)c45)ccc23)ccc1F", "target": "Tyrosine-protein kinase ABL1 (ABL1, Homo sapiens, UniProt P00519)", "assay": "enzyme activity, inhibitor", "conditions": "0.1 µM", "quantity": "activity vs control", "value": "85%"}
{"Structure (SMILES)": "O=c1c(O)cccc2cc(O)c(O)c(O)c12", "target": "N-lysine methyltransferase KMT5A (KMT5A, Homo sapiens, UniProt Q9NQR1)", "assay": "cell-free assay", "conditions": "10 µM", "quantity": "inhibition", "value": "7%"}
{"Structure (SMILES)": "Cc1ccc(C(=O)Nc2ccc(CN3CCN(C)CC3)c(C(F)(F)F)c2)cc1C#Cc1cnc2cccnn12", "target": "Serine/threonine-protein kinase RIO1 (RIOK1, Homo sapiens, UniProt Q9BRS2)", "assay": "enzyme activity, inhibitor", "conditions": "23.5 nM", "quantity": "remaining activity", "value": "98%"}
{"Structure (SMILES)": "NS(=O)(=O)c1ccc(Nc2nc(-c3ccc(F)cc3)c3ccccc3n2)cc1", "target": "EP300", "assay": "binding, competition with immobilised ligand", "conditions": "1 µM", "quantity": "remaining binding", "value": "62%"}
{"Structure (SMILES)": "c1ccc([C@H]2O[C@H]2c2ccccc2)cc1", "target": "Epoxide hydrolase 1 (EPHX1, Homo sapiens, UniProt P07099)", "assay": "enzyme activity, substrate", "conditions": "pH 9", "quantity": "Km", "value": "141 µM"}
{"Structure (SMILES)": "C[S+]([O-])c1ccc(-c2nc(-c3ccncc3)c(-c3ccc(F)cc3)[nH]2)cc1 (centres unmarked)", "target": "EP300", "assay": "thermal stability, DSF", "conditions": "10 µM", "quantity": "ΔTm", "value": "0.35 °C"}
{"Structure (SMILES)": "Cc1cnc(NC2CCOCC2)nc1-n1cnc(C(=O)NC(CN)c2cc(F)cc(Cl)c2)c1 (centres unmarked)", "target": "Tyrosine-protein kinase ABL1 (ABL1, Homo sapiens, UniProt P00519, M351T)", "assay": "enzyme activity, inhibitor, radiometric", "conditions": "1 µM", "quantity": "remaining activity", "value": "95%"}
